# Experimental data: ChEMBL document CHEMBL4118145, “Structure-activity relationship investigation of Phe-Arg mimetic region of human glutaminyl cyclase inhibitors” (Bioorg Med Chem, 2018)
# What was measured:
# HT-22 = assay: Cytotoxicity against mouse HT22 cells assessed as decrease in cell viability at 10 uM by MTT assay relative to control; format: cell-based; conditions: ht-22, 10 µM
# In short: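 HT-22 immortalized hippocampal neuronal cells incubated with compound at 10 μM; viability read by MTT assay and expressed as % of control.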
# hERG (KCNH2) = hERG (KCNH2) (Homo sapiens, UniProt Q12809); assay: Inhibition of human ERG at 10 uM relative to control
# In short: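 hERG channel blocking tested at 10 μM, reported as % inhibition.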
# Mus musculus = assay: In vivo inhibition of glutaminyl cyclase in ICR mouse brain extract assessed as decrease in levels of human pyroglutamyl-beta-amyloid (1 to 40) containing N-terminal pyroglutamte at position 3 at 25 mg/kg, icv measured next day by sandwich ELISA relative to control; format: functional; conditions: central
# In short: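 Male ICR mice (25 g, n = 4) received icv injection of human Aβ3-40 (5 μL of 1 μg/μL in PBS, 5 µg) into deep cortical/hippocampal tissue via stereotaxic frame, then compound at 25 mg/kg icv. Brain extracts taken next day; Aβ N3pE-40 quantified by sandwich ELISA, expressed as % inhibition versus vehicle control.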
# Chain of hERG (KCNH2) (Q12809 whole entry): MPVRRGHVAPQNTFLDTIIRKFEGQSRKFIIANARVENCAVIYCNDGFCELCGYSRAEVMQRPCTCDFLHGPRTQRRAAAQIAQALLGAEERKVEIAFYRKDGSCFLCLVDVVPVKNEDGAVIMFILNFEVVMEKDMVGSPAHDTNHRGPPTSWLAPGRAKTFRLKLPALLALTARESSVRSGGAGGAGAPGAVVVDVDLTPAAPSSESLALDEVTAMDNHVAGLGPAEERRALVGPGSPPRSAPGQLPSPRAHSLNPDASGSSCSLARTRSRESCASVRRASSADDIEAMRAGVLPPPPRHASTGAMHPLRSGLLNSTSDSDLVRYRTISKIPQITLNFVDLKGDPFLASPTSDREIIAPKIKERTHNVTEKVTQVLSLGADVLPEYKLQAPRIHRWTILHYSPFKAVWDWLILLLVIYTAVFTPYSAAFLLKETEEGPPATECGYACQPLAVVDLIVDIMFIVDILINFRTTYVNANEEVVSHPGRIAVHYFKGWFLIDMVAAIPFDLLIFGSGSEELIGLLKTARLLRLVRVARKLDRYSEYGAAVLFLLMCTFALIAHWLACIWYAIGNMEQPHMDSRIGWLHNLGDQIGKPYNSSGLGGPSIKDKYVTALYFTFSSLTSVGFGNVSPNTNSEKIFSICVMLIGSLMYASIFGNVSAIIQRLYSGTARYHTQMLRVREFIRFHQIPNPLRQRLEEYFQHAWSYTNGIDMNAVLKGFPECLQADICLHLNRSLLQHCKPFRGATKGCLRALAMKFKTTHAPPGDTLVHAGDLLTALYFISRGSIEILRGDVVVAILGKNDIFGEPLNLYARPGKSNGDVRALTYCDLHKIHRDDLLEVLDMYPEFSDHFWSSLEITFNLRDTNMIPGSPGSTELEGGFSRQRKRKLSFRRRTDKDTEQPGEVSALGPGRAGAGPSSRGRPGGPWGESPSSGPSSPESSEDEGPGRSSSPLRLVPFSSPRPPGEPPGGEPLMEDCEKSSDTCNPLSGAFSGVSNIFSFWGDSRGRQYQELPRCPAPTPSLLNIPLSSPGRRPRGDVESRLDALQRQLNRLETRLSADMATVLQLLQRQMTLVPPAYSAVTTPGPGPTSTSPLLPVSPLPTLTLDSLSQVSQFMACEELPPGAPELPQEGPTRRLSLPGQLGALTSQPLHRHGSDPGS
Compound,Activity (HT-22) [%],inhibition at 10 µM (hERG (KCNH2)) [%],inhibition in vivo at 25 mg/kg (Mus musculus) [%]
COc1ccc(NC(=S)NCCCn2cncc2C)cc1OCCN,100,15.3,35.3
Cc1cncn1CCCNC(=S)Nc1ccc(/C=C/C(=O)N2CCN(CCN)CC2)cc1,100,7.2,22.9
COc1ccc(NC(=S)NCCCn2cncc2C)cc1OCCCCN,100,2.8,36.6
COc1ccc(NC(=S)NCCCn2cncc2C)cc1OCCCC1CCNCC1,100,25.6,5.5
COc1ccc(NC(=S)NCCCn2cncc2C)cc1OCCCN,100,8.8,12.8
COc1ccc(NC(=S)NCCCn2cncc2C)cc1OCCCCC1CCNCC1,100,35.1,14.4
COc1ccc(NC(=S)NCCCn2cncc2C)cc1OCCC1CCNCC1,100,14.9,1.8
Cc1cncn1CCCNC(=S)Nc1ccc(OCC(=O)NC2CCN(CCN)CC2)cc1,100,19.9,
